These results are taken from the array DNA melting data of Ke et al. (doi:10.1101/2024.01.08.574731).

The nature of series [1]: melting temperature; fluorescence melt of hairpins on a sequencing array, two-state fit, raised by 9.35 °C to match UV melts. The settings on record: sodium 0.088 M. The gist of the method: (§1)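 Hairpins were imaged by Cy3 fluorescence on a sequenced MiSeq flow cell with annealed Cy3 and quencher oligos, in 50 mM Na-HEPES pH 8.0, 25 mM NaCl, in 2.5 °C steps up to 60 °C. Bootstrapped two-state fits of normalised signals gave melting temperature and folding enthalpy. Four replicates were combined by inverse variance, and fitted temperatures were raised by 9.35 °C to match UV melts.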

Series [2] can be described thus: folding enthalpy; higher = less favourable; fluorescence melt of hairpins on a sequencing array, two-state fit. Conditions: sodium 0.088 M. The gist of the method: as §1

GATGATGCGAAAGCAATC (((..(((....)))))): the Tm in series [1] is 37.6 °C. For the same sequence, the folding enthalpy in series [2] was -13.7 kcal/mol.
The like results for GATGCAGGAAACTACATC ((((.((....)).)))) were, in that order, 36.4 °C and -30.7 kcal/mol.
The like results for GATGCAGGAAACTGTATC (((.(((....))).))) were, in that order, 44.9 °C and -33.5 kcal/mol.
On to GATGCAGGAAACTGTGTC ((..(((....)))..)), for which, in series [1], the Tm was 35.5 °C. Also, in series [2], the folding enthalpy is -27.1 kcal/mol.
The like results for GATGCCGAAAGGCAAATC ((((((....)))..))) were, in that order, 35.4 °C and -10.4 kcal/mol.
The like results for GATGCCGAAAGGCACATC ((((((....)))..))) were, in that order, 33.3 °C and -8.64 kcal/mol.
Turning to GATGCCGAAAGGCGCATC ((((((....)))..))), the Tm in series [1] is 32.6 °C. Further, the folding enthalpy in series [2] was -9.01 kcal/mol.
As to GATGCCGAAAGGCTAATC ((((((....)))..))), the Tm in series [1] turned out to be 30.1 °C. In series [2], the folding enthalpy is -9.64 kcal/mol.
For GATGCCGAAAGGCTCATC ((((((....)))..))), in that order: 32.7 °C and -10.4 kcal/mol.
In the case of GATGCCGGAAACGGCACC (.(((((....))))).), in series [1], the Tm came to 44.5 °C. Moreover, the folding enthalpy in series [2] was -9.72 kcal/mol.
The like results for GATGCCGGAAACGGCGTC ((.((((....)))).)) were, in that order, 62.6 °C and -21.2 kcal/mol.
For the sequence GATGCGCGAAAGCGAATC (((.(((....))).))), the Tm in series [1] was 57.2 °C. In addition, the folding enthalpy in series [2] was -22.3 kcal/mol.
For GATGCGCGAAAGCGGATC (((.(((....))).))), in that order: 64.5 °C and -30.6 kcal/mol.
For GATGCTGGAAACAGTGTC ((..(((....)))..)), in that order: 37.8 °C and -26.2 kcal/mol.
Regarding GATGGACCGAAAGGTATC (((..(((....)))))), the Tm in series [1] stood at 26.8 °C. Further, the folding enthalpy in series [2] was -11.1 kcal/mol.
The like results for GATGGAGGAAACTCCACC (.(((((....))))).) were, in that order, 34.1 °C and -16.3 kcal/mol.
Turning to GATGGAGGAAACTCCATC (((((((....))))))), the Tm in series [1] was determined as 59 °C. In series [2], the folding enthalpy is -38.5 kcal/mol.
In the case of GATGGCCGAAAGGCTATC (((.(((....))).))), the Tm in series [1] was 57.5 °C. Moreover, the folding enthalpy in series [2] is -27.8 kcal/mol.
For GATGGCGAAAGCCAAATC ((((((....)))..))), in that order: 33.9 °C and -9.36 kcal/mol.
The like results for GATGGCGAAAGCCCATC ((((((....))).))) were, in that order, 52.4 °C and -16.6 kcal/mol.
The like results for GATGGCGAAAGCCGGATC ((((((....)))..))) were, in that order, 37 °C and -10.2 kcal/mol.
On to GATGGCGGAAACACCATC (((((.(....).))))), for which the Tm in series [1] was determined as 47.2 °C. Further, in series [2], the folding enthalpy was -34.3 kcal/mol.
In the case of GATGGGCGAAAGCCGATC (((.(((....))).))), the Tm in series [1] is 52.7 °C. Moreover, the folding enthalpy in series [2] is -18.8 kcal/mol.
The like results for GATGGTGGAAACACTGTC ((..(((....)))..)) were, in that order, 35.8 °C and -15.5 kcal/mol.
The like results for GATGTAGAAATACATC ((((((....)))))) were, in that order, 45.7 °C and -30.3 kcal/mol.
The like results for GATGTAGGAAACCACATC (((((.(....).))))) were, in that order, 37.6 °C and -34.1 kcal/mol.
Regarding GATGTCGGAAACGACATC (((((((....))))))), in series [1], the Tm turned out to be 68.4 °C. In addition, in series [2], the folding enthalpy was -36.4 kcal/mol.
Regarding GATGTCGGAAACGGCATC ((((.((....)).)))), in series [1], the Tm was 54.4 °C. The folding enthalpy in series [2] is -46.5 kcal/mol.
Take GATGTGAAAACATC (((((....))))): the Tm in series [1] was found to be 49 °C. In addition, in series [2], the folding enthalpy was -28.4 kcal/mol.
Consider GATGTGGAAACACATC ((((((....)))))), for which the Tm in series [1] was 57.1 °C. Moreover, the folding enthalpy in series [2] is -35.5 kcal/mol.
The like results for GATGTTACGAAAGTAATC (((..(((....)))))) were, in that order, 26.9 °C and -13.5 kcal/mol.
Turning to GATGTTGGAAACAACACC (.(((((....))))).), the Tm in series [1] worked out at 34.8 °C. Besides, the folding enthalpy in series [2] is -15.6 kcal/mol.
With GATTAACCGAAAGGTATC (((..(((....)))))), the Tm in series [1] stood at 27.6 °C. The folding enthalpy in series [2] is -12.7 kcal/mol.
With GATTAACGAAAGTTCATC (((.(((....))).))), in series [1], the Tm was 33.9 °C. For the same sequence, the folding enthalpy in series [2] was -24.6 kcal/mol.
Regarding GATTAACGAAAGTTTATC (((.(((....))).))), the Tm in series [1] is 34.9 °C. Moreover, the folding enthalpy in series [2] was -22.8 kcal/mol.
For GATTAAGGAAACTTAGTC ((.((((....)))).)), in that order: 28 °C and -12.6 kcal/mol.
As for GATTACACGAAAGTGATC (((..(((....)))))), the Tm in series [1] was 26.4 °C. Besides, in series [2], the folding enthalpy was -9.64 kcal/mol.
The like results for GATTACGAAAGTAAATC ((((((....))).))) were, in that order, 36 °C and -19.9 kcal/mol.
As for GATTACGAAAGTAAGATC ((((((....)))..))), the Tm in series [1] was found to be 39 °C. The folding enthalpy in series [2] was -16.2 kcal/mol.
The like results for GATTACGAAAGTATAATC ((((((....)))..))) were, in that order, 27.1 °C and -7.84 kcal/mol.
For GATTACGAAAGTATATC ((((((....))).))), in series [1], the Tm was found to be 32.9 °C. For the same sequence, in series [2], the folding enthalpy was -17.1 kcal/mol.
As to GATTACGCGAAAGCGATC (((..(((....)))))), the Tm in series [1] was determined as 21.4 °C. Moreover, in series [2], the folding enthalpy was -6.5 kcal/mol.
For GATTAGCGAAAGCTGATC (((.(((....))).))), in that order: 51.1 °C and -31 kcal/mol.
The like results for GATTAGGAAACTAATC ((((((....)))))) were, in that order, 43.9 °C and -30.5 kcal/mol.
As for GATTAGGCGAAAGCCATC (((..(((....)))))), the Tm in series [1] came to 23.4 °C. Also, the folding enthalpy in series [2] is -8.82 kcal/mol.
In the case of GATTAGGGAAACCTAGTC ((.((((....)))).)), the Tm in series [1] was found to be 33.7 °C. Further, in series [2], the folding enthalpy was -25.4 kcal/mol.
For the sequence GATTCCCGAAAGGGGATC (((.(((....))).))), in series [1], the Tm was determined as 57.3 °C. For the same sequence, the folding enthalpy in series [2] was -36.3 kcal/mol.
The like results for GATTCCGAAAGGACATC ((((((....))).))) were, in that order, 39.2 °C and -21.4 kcal/mol.
Turning to GATTCCGAAAGGAGATC ((((((....))).))), the Tm in series [1] was found to be 33.7 °C. For the same sequence, the folding enthalpy in series [2] was -21.3 kcal/mol.
For GATTCCGAAAGGAGTATC ((((((....)))..))), in that order: 27.1 °C and -15.7 kcal/mol.
The like results for GATTCCGAAAGGATCATC ((((((....)))..))) were, in that order, 29.6 °C and -17 kcal/mol.
Regarding GATTCGGGAAACCGAACC (.(((((....))))).), the Tm in series [1] was determined as 40.2 °C. For the same sequence, the folding enthalpy in series [2] was -13.7 kcal/mol.
As for GATTCTCCGAAAGGAATC (((..(((....)))))), the Tm in series [1] came out at 28.2 °C. For the same sequence, the folding enthalpy in series [2] was -14.2 kcal/mol.
The like results for GATTCTGAAAAGAATC ((((((....)))))) were, in that order, 50 °C and -33.1 kcal/mol.
For GATTCTGGAAACAGAGTC ((.((((....)))).)), in that order: 38.3 °C and -30.2 kcal/mol.
For GATTGACGAAAGTCCATC (((.(((....))).))), in that order: 39.3 °C and -23 kcal/mol.
For GATTGAGCGAAAGCTATC (((..(((....)))))), in series [1], the Tm was 30.7 °C. Moreover, in series [2], the folding enthalpy is -11.6 kcal/mol.
In the case of GATTGAGGAAACCCAATC (((((.(....).))))), in series [1], the Tm is 35.1 °C. The folding enthalpy in series [2] is -29.2 kcal/mol.
On to GATTGCGAAAGCAAATC ((((((....))).))), for which, in series [1], the Tm turned out to be 50.2 °C. The folding enthalpy in series [2] was -15.9 kcal/mol.
For GATTGCGAAAGCATCATC ((((((....)))..))), in that order: 29.6 °C and -10.9 kcal/mol.
Regarding GATTGCGAAAGCATTATC ((((((....)))..))), the Tm in series [1] came to 26.6 °C. In addition, in series [2], the folding enthalpy was -11.2 kcal/mol.
With GATTGCGGAAACACAATC (((((.(....).))))), the Tm in series [1] was 41.6 °C. Further, in series [2], the folding enthalpy is -28.9 kcal/mol.
The like results for GATTGCGGAAACGCAATC (((((((....))))))) were, in that order, 67.9 °C and -37.8 kcal/mol.
The like results for GATTGCGGAAACGTAATC ((((.((....)).)))) were, in that order, 47.6 °C and -38.8 kcal/mol.
For GATTGGAAACAATC (((((....))))), in that order: 40.5 °C and -23.6 kcal/mol.
Regarding GATTGGACGAAAGTCATC (((..(((....)))))), the Tm in series [1] worked out at 27 °C. Further, the folding enthalpy in series [2] was -10.5 kcal/mol.
For GATTGGGAAACCAATC ((((((....)))))), in that order: 52.3 °C and -35 kcal/mol.
For GATTGGGGAAACCCAGTC ((.((((....)))).)), in that order: 44.7 °C and -24.4 kcal/mol.
The like results for GATTGGGGAAACCTGATC (((..((....))..))) were, in that order, 30.6 °C and -18.6 kcal/mol.
On to GATTGTGAAAACAATC ((((((....)))))), for which, in series [1], the Tm came out at 51.4 °C. Also, in series [2], the folding enthalpy is -35.9 kcal/mol.
For GATTGTGGAAACACAACC (.(((((....))))).), in that order: 35.9 °C and -16.9 kcal/mol.
In the case of GATTGTGGAAACACAATC (((((((....))))))), the Tm in series [1] came to 56.8 °C. For the same sequence, in series [2], the folding enthalpy was -43.6 kcal/mol.
In the case of GATTTCACGAAAGTGATC (((..(((....)))))), the Tm in series [1] was 23.4 °C. For the same sequence, in series [2], the folding enthalpy is -9.78 kcal/mol.
